# Test results from publication PMC4212793 (ACS Nano, 2014).
# Columns and labels:
# [1] = test system: neonatal rat cardiomyocytes (NRCMs); test: Cytoprotection against H2O2 oxidative stress, Live/Dead staining; assay type: cell-based; details: H2O2 200 μM, 2 h; p < 0.001; N = 3
# mESC-CMs = test: Mouse myocardial infarction model, engraftment of DiI-labelled mESC-CMs; assay type: in vivo, athymic nude mice (Foxn1nu); details: heart sections 4 weeks after MI; p < 0.05; N = 3
# Method in brief: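 Male athymic nude mice (Foxn1nu) underwent MI by left anterior descending coronary artery ligation. Immediately after surgery, 2 × 105 CM-DiI-prelabelled mESC-derived CMs from one differentiation batch, alone or encapsulated in test gel, were injected intramyocardially through 30 G needles at two border-zone sites. PBS and gel-only groups served as controls. Frozen OCT heart sections were fixed in 4% paraformaldehyde before imaging.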
# [2] = PA-RGDS self-assembled under similar conditions; cited from earlier work
substance,measurement,setting,value
C16-GTAGLIGQRGDS [PA-RGDS],viability after H2O2 (Live/Dead staining) compared to NRCMs without encapsulation,[1],significantly improved viability
same,number of engrafted DiI-positive mESC-CMs at 4 weeks compared to mESC-CMs only,mESC-CMs,significantly higher
same,storage modulus (G′),[2],around 100 Pa
